Bounds are passed on as bounds.

The test system of series [1] is Plasmodium falciparum. The experiment in a line: Antimalarial activity against chloroquine-sensitive Plasmodium falciparum D10 infected in human type A-positive red blood cells assessed as parasite lactate dehydrogenase activity after 72 hrs by spectrophotometric analysis. Conditions: D10, 72 h. It counts as functional, organism-based. In outline:
(§1)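 Parasites were cultured in human type A-positive red blood cells at 5% hematocrit. Medium was RPMI 1640 with 1% AlbuMax, 0.01% hypoxanthine, 20 mM Hepes and 2 mM glutamine. Cultures were held at 37 °C under 1% O2, 5% CO2, 94% N2. Compounds were dissolved in water or DMSO, then diluted in medium. Values are mean ± SD of three experiments in duplicate.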

Series [2] concerns Plasmodium falciparum. Briefly: Antimalarial activity against chloroquine-resistant Plasmodium falciparum W2 infected in human type A-positive red blood cells assessed as parasite lactate dehydrogenase activity after 72 hrs by spectrophotometric analysis. It counts as functional, organism-based. Conditions: W2, 72 h. In outline: as §1
The nature of series [3]: Therapeutic index, ratio of IC50 for human HMEC1 cells to IC50 for chloroquine-resistant Plasmodium falciparum W2. Conditions: read-out: Ratio IC50. The class given is cell-based.
A short description of series [4]: Cytotoxicity against human HMEC1 cells after 72 hrs by MTT assay. The class given is cell-based. Conditions: HMEC-1, 72 h.

In the case of `COC(=O)[C@H]1CC(C)(C)OO[C@@]1(C)OC` (mixture of isomers), the IC50 in series [1] and in series [2] was greater than 30 µM each time.
Consider `CC[C@@]1(OC)OOC(C)(C)C[C@@H]1C(=O)OC` (mixture of isomers), for which the IC50 in series [1] and in series [2] was greater than 30 µM in each case.
In the case of `CCCC[C@@]1(OC)OOC(C)(C)C[C@@H]1C(=O)OC` (mixture of isomers), the results for the IC50 in series [1], in series [4] and in series [2] were 3.7 µM, greater than 384 µM and 1.5 µM, respectively. For the same molecule, in series [3], the selectivity ratio amounted to 90.
Turning to `CCCC[C@]1(OC)OOC(C)(C)C[C@@H]1C(=O)OC` (mixture of isomers), the IC50 in series [1] and in series [2] was greater than 30 µM throughout.
In the case of `CCCC[C@]1(C)C[C@H](C(=O)OC)[C@](C)(OC)OO1` (mixture of isomers), the IC50 in series [1] was determined as 8.5 µM; in series [2], 4.9 µM.
On the same counts, the results for `CCCC[C@@]1(C)C[C@H](C(=O)OC)[C@](C)(OC)OO1` (mixture of isomers) are 12.6 µM and 11.8 µM.
For `CCCC[C@]1(C)C[C@H](C(=O)OC)[C@@](C)(OC)OO1` (mixture of isomers), in that order: 17.7 µM and 8.4 µM.
On the same counts, the results for `CCCC[C@@]1(C)C[C@H](C(=O)OC)[C@@](C)(OC)OO1` (mixture of isomers) are 17.7 µM and 6.4 µM.
Regarding `CCCC[C@]1(C)C[C@H](C(=O)OC)[C@](CCCC)(OC)OO1` (mixture of isomers), the IC50 came to 4.2 µM in series [1] and 1.5 µM in series [2].
`CCCC[C@@]1(C)C[C@H](C(=O)OC)[C@](CCCC)(OC)OO1` (mixture of isomers): the IC50 in series [1] worked out at 2.6 µM; in series [4], 167 µM; in series [2], 1.3 µM. Also, the selectivity ratio in series [3] is 90.
On to `CCCC[C@]1(C)C[C@H](C(=O)OC)[C@@](CCCC)(OC)OO1` (mixture of isomers), for which the IC50 was found to be 12.3 µM in series [1] and 5 µM in series [2].
For `CCCCC1(CCCC)C[C@H](C(=O)OC)[C@](C)(OC)OO1` (mixture of isomers), in that order: 7.4 µM and 2.5 µM.
Turning to `CCCCC1(CCCC)C[C@H](C(=O)OC)[C@@](C)(OC)OO1` (mixture of isomers), the concentration for half-maximal inhibition (IC50) turned out to be 2.6 µM in series [1], 98.3 µM in series [4] and 0.8 µM in series [2]. Further, the selectivity ratio in series [3] turned out to be 90.
Regarding `CCCCC1(CCCC)C[C@H](C(=O)OC)[C@](CCCC)(OC)OO1` (mixture of isomers), the figures for the IC50 in series [1], in series [4] and in series [2] were 2.9 µM, 108 µM and 1.2 µM, respectively. In addition, the selectivity ratio in series [3] turned out to be 90.
Take `CCCCC1(CCCC)C[C@H](C(=O)OC)[C@@](CCCC)(OC)OO1` (racemic): the IC50 was 2.3 µM in series [1] and 1.2 µM in series [2].
For `CC/C=C/[C@H](CC)C[C@@]1(C)C[C@@H](CC)[C@@H](CC(=O)OC)OO1` [PLAKORTIN], in that order: 0.9 µM and 0.4 µM.

Source of the values: ChEMBL document CHEMBL1926586, “A new class of antimalarial dioxanes obtained through a simple two-step synthetic approach: rational design and structure-activity relationship studies” (J Med Chem, 2011).
